Measured values reported in ChEMBL document CHEMBL3259732, “Vascular effects of diphenylmethoxypiperidine-derived dopamine uptake inhibitors” (2014).
The source made the active and inactive calls. The calls are words filed in the database; no cut-off is given here.

Legend:
Type in all cases: functional
[1] = Vascular activity in receptor-dependent rat mesenteric resistance artery assessed as inhibition of noradrenaline-induced contraction at 3 x 10^-6 M after 5 mins relative to maximal response to KCl; parameters: scale not given: the % may be the effect or the level left
[2] = organism: Rattus norvegicus; test: (§1) Vascular activity in receptor-independent rat mesenteric resistance artery assessed as inhibition of KCl-induced contraction at 3 x 10^-6 M after 5 mins
In short: (§2)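 Receptor-independent response in rat mesenteric resistance arteries normalized to optimal diameter at 100 mmHg transmural pressure. After pre-incubation with test agent at 3 x 10^-6 M, maximal contraction to 75 mM KCl was recorded. Block was judged against control arteries, p<0.05.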

[3] = Vascular activity in receptor-dependent rat mesenteric resistance artery assessed as inhibition of noradrenaline-induced contraction at 3 x 10^-6 M after 5 mins
In short: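 Rat mesenteric resistance arteries set to optimal diameter (OD = 0.9 L100, from the diameter at 100 mmHg transmural pressure). Rings pre-incubated with test agent at 3 x 10^-6 M, then given a dose–response curve to noradrenaline as the receptor-dependent contraction. Inhibition read against control arteries, p<0.05.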

[4] = as §1; in short: as §2

Structure (SMILES) | Activity [1] | inhibition [2] | pD2 [3] | inhibition at 3 µM [4]
CC(C)N1CCC(OC(c2ccc(F)cc2)c2ccc(F)cc2)CC1 | 121% | Active | 4.48 | 
COC(=O)[C@H]1[C@@H](OC(=O)c2ccccc2)C[C@@H]2CC[C@H]1N2C [COCAINE] | 130% | inactive | 6.52 | 
CN1CCC(OC(c2ccccc2)c2ccccc2)CC1 [DIPHENYLPYRALINE] | 129% |  | 5.38 | 70%
CCCCN1CCC(OC(c2ccc(Cl)cc2)c2ccc(Cl)cc2)CC1 | 99% | Active | 4.26 | 
CN1CCC(OC(c2ccccc2)c2ccc(Cl)cc2)CC1 (stereo not drawn) | 113% |  | 5.08 | 70%
NC[C@H](O)c1ccc(O)c(O)c1.O=C(O)C(O)C(O)C(=O)O | 122% |  | 5.95 | 
CN1CCC(OC(c2ccc(F)cc2)c2ccc(F)cc2)CC1 | 121% |  | 5.1 | 70%
Fc1ccc(C(OC2CCNCC2)c2ccc(F)cc2)cc1 | 116% |  | 5.17 | 70%
